# Measurements published in article PMC3727929 (Molecular Biology of the Cell, 2013).
# Entries after “also recorded” stand apart in the source; their conditions may differ.
# Key:
# [1] = Solubility of Dyn2 constructs on concentration; type: physicochemical; settings: buffer A, pH 6.8; WT 6.0 mg/ml, H58K 10.0 mg/ml, F76K/Y78E 6.0 mg/ml
# microtubules = settings: full-length dynein, HaloTag-TMR labeled; ref Reck-Peterson et al., 2006; cited from earlier work
# Pac11-Myc = test: Single-molecule Dyn1-Pac11 colocalization assay; type: binding, S. cerevisiae; settings: pH 7.2, motors diluted as for motility assays (∼1 nM)
# How it was run: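 Glass flow chamber from HNO3/NaOH-cleaned coverslip. Sequential steps: Cy5-labelled rabbit anti-Myc diluted 10,000× in 30 mM HEPES, 2 mM MgCl2, 1 mM EGTA, 0.5 mg/ml BSA (pH 7.2), 2 min; blocking buffer with 5 mg/ml BSA and 1 mg/ml β-casein, 5 min; TMR-HaloTag-labelled, TEV-released Dyn1 in blocking buffer, 5 min; second round of antibody, 5 min. Cy5–TMR spot colocalization scored.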
# Dyn2 = Dyn2 (Saccharomyces cerevisiae, UniProt Q02647); test: Western blot of Dyn2 copurifying with Dyn1; type: binding, S. cerevisiae; settings: IgG affinity purification, anti-Dyn2 Western blot, Dyn1 normalized
# How it was run: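 Dyn1 was IgG-bead purified from yeast lysate of WT, dyn2Δ and dyn2Δpac11Δ strains (lysis pH 7.4, 100 μM MgATP, beads 1 h at 4°C) and TEV-released at 16°C for 1 h. Dyn1 was quantified by Krypton-stained SDS–PAGE against BSA standards, then equal Dyn1 amounts were loaded. Blots used rabbit anti-Dyn2 (1:200), anti-Myc for Pac11 (1:2000) and Alexa Fluor 680 anti-rabbit secondary (1:5000).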
# [2] = molecular target: Dyn1 (S. cerevisiae cytoplasmic dynein heavy chain), full length, ZZ-TEV-GFP and HaloTag tagged (S. cerevisiae) (UniProt P36022); test: single-molecule TIRF fluorescence intensity analysis
# [3] = molecular target: Dyn2 (S. cerevisiae dynein light chain), wild type, full length (S. cerevisiae, UniProt Q02647 1-92); test: ITC
molecule,measurement,setting,value
Dyn2 F76K/Y78E,solubility during concentration step,[1],remained soluble
Dyn1: full-length dynein labeled at its C-terminus with the HaloTag and covalently bound to tetramethylrhodamine (TMR),average run length,microtubules,1.7 μm
Dyn1 purified from dyn2Δpac11Δ,colocalization of Dyn1 with Pac11-Myc (in words),Pac11-Myc,did not reveal any associated Pac11; also recorded: do not show significant TMR-Cy5 colocalization
same,Dyn2 copurified with Dyn1,Dyn2,absence of Dyn2
Dyn1 purified from dyn2Δ: TMR-labeled Dyn1 purified from VY263 with dyn2Δ,colocalization of Dyn1 with Pac11-Myc (in words),Pac11-Myc,did not reveal any associated Pac11; also recorded: do not show significant TMR-Cy5 colocalization
same,Dyn2 copurified with Dyn1,Dyn2,absence of Dyn2
"Dyn1 (S. cerevisiae cytoplasmic dynein heavy chain), full length, ZZ-TEV-GFP and HaloTag tagged, P36022 1-4092",stoichiometry N,[2],2
Dyn2 H58K,solubility during concentration step,[1],remained soluble
"ITYDKGIQTDQ [Pac11 peptide 2 (second Dyn2-binding site of Pac11, residues 75-85)]",Kd,[3],620 nM
same,dH,[3],-5.17 ± 0.139 kcal/mol
same,stoichiometry N,[3],1.05 ± 0.02 sites
